Values after ≈ are worked out from the molar mass of the structure shown.
Key:
Candida albicans [1] = assay: Binding affinity to Candida albicans CYP56 assessed as dissociation constant for enzyme-substrate complex by spectrophotometry
Method in brief: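 His-tagged CYP56 expressed in E. coli BL21(DE3) and Ni2+-NTA purified; 2 μM enzyme in 0.1 M potassium phosphate (pH 7.4) with 20% glycerol. N-formyl tyrosine titrated from 26 to 253 μM, with spectra read at 320–470 nm until saturation. ΔA390-412 fitted to the Hill equation by nonlinear regression. A Hill plot gave ks (enzyme–substrate dissociation constant) and Hill number.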

[2] = Binding affinity to Candida albicans CYP56 by spectrophotometry
Method in brief: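 His-tagged C. albicans CYP56 was expressed in E. coli BL21(DE3) and purified on Ni2+-NTA agarose, then used at 2 μM. Azole in DMSO was titrated stepwise (23–684 nM across the drugs), scanning 350–500 nm. Kd was taken from ΔA430-412 versus azole concentration by Levenberg-Marquardt nonlinear regression of the Hill equation.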

Candida albicans [3] = assay: Antimicrobial activity against Candida albicans YNM11 harboring cyp56delta::FRT/cyp56::FRT mutant gene by Etest method; type: functional
Candida albicans [4] = assay: Antimicrobial activity against wild type Candida albicans SC5314 by Etest method; type: functional
Candida albicans [5] = assay: Antimicrobial activity against Candida albicans YNM12 harboring cyp56delta::FRT/cyp56::FRT/RP10-CYP56 mutant gene by Etest method; type: functional

| Compound | Kd [2] | MIC80 (Candida albicans [3]) | MIC80 (Candida albicans [4]) | also measured |
| --- | --- | --- | --- | --- |
| O=CN[C@@H](Cc1ccc(O)cc1)C(=O)O | – | – | – | Ks (Candida albicans [1]): 26 µM |
| C[C@@H](c1ncncc1F)[C@](O)(Cn1cncn1)c1ccc(F)cc1F [VORICONAZOLE] | 510 nM | 0.007 µg/mL (≈ 0.02 µM) | 0.007 µg/mL (≈ 0.02 µM) | – |
| CC[C@H](C)C[C@H](C)CCCCCCCCC(=O)N[C@H]1C[C@@H](O)[C@@H](NCCN)NC(=O)[C@@H]2[C@@H](O)CCN2C(=O)[C@H]([C@H](O)CCN)NC(=O)[C@H]([C@H](O)[C@@H](O)c2ccc(O)cc2)NC(=O)[C@@H]2C[C@@H](O)CN2C(=O)[C@H]([C@@H](C)O)NC1=O [CASPOFUNGIN] | – | – | 0.015 µg/mL (≈ 0.0137 µM) | MIC80 (Candida albicans [5]): 0.03 µg/mL (≈ 0.0274 µM) |
| C[C@@H]1[C@H](O)[C@@H](C)/C=C/C=C/C=C/C=C/C=C/C=C/C=C/[C@H](O[C@@H]2O[C@H](C)[C@@H](O)[C@H](N)[C@@H]2O)C[C@@H]2O[C@](O)(C[C@@H](O)C[C@@H](O)[C@H](O)CC[C@@H](O)C[C@@H](O)CC(=O)O[C@H]1C)C[C@H](O)[C@H]2C(=O)O [AMPHOTERICIN B] | – | – | – | MIC (Candida albicans [3]): 1 µg/mL (≈ 1.08 µM); MIC (Candida albicans [4]): 1 µg/mL (≈ 1.08 µM) |
| CCC(C)n1ncn(-c2ccc(N3CCN(c4ccc(OCC5COC(Cn6cncn6)(c6ccc(Cl)cc6Cl)O5)cc4)CC3)cc2)c1=O (configuration not stated) [ITRACONAZOLE] | 100 nM | – | – | – |
| OC(Cn1cncn1)(Cn1cncn1)c1ccc(F)cc1F [FLUCONAZOLE] | 230 nM | 0.06 µg/mL (≈ 0.196 µM) | 0.06 µg/mL (≈ 0.196 µM) | – |
